The subject of assay [1] is CCRF-CEM. Nature of the assay: Cytotoxicity against human CCRF-CEM cells after 72 hrs by MTT assay. The format is functional, cell-based. In a few lines:
(§1)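 MTT microculture assay. Cells were seeded per well at 3 × 10³ (A-549, MCF-7, MDA-MB-231; DMEM), 5 × 10³ (HeLa; RPMI 1640) or 1 × 10⁴ (Jurkat, CEM; RPMI 1640), all with 10% FCS. Final concentrations were 10⁻⁴–10⁻⁶ mol·L⁻¹ (4 levels), for 72 h. MTT was then added for 4 h and SDS for 12 h, and A540 read. IC50 was taken against blank-corrected untreated control.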

In assay [2] the test system is HeLa. Nature of the assay: Cytotoxicity against human HeLa cells after 72 hrs by MTT assay. It counts as functional, cell-based.
In assay [3] the test system is MCF7. Nature of the assay: Cytotoxicity against human MCF7 cells after 72 hrs by MTT assay. The format is functional, cell-based. The note with it: MCF7, 72 h. In a few lines: as §1
In assay [4] the test system is A549. Nature of the assay: Cytotoxicity against human A549 cells after 72 hrs by MTT assay. The format is functional, cell-based. The note with it: A549, 72 h.
Assay [5] concerns MDA-MB-231. Nature of the assay: Cytotoxicity against human MDA-MB-231 cells after 72 hrs by MTT assay. The format is functional, cell-based. The note with it: MDA-MB-231, 72 h. In a few lines: as §1
The test system of assay [6] is Jurkat. Nature of the assay: Cytotoxicity against human Jurkat cells after 72 hrs by MTT assay. It counts as functional, cell-based. In a few lines: as §1
The subject of assay [7] is Bacillus subtilis. Kind of assay: Antibacterial activity against Bacillus subtilis CCM 4062 at 20 ug/2.5 ul/6 mm disk after 24 hrs by disk diffusion assay. The format is functional, organism-based. In a few lines:
(§2)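 Inoculum was prepared from an overnight blood-agar culture and adjusted in saline to 1.5 × 10⁸ CFU/ml (0.5 McFarland). It was swabbed evenly onto Mueller–Hinton or Sabouraud agar, and paper disks were applied. Plates were incubated 24 h at 37 °C. The read-out was inhibition-zone diameter around the disk, run alongside clinical antimicrobial reference agents.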

Assay [8] concerns Streptococcus pyogenes. Nature of the assay: Antibacterial activity against Streptococcus pyogenes CCM 4425 at 20 ug/2.5 ul/6 mm disk after 24 hrs by disk diffusion assay. The format is functional. The gist of the method:
as §2

Calls of active or inactive are those of the source. No cut-off for these calls is given here.

For `CON1c2ccccc2[C@@]2(CN=C(SC)S2)[C@@H]1Nc1ccccc1` (relative stereo), the IC50 worked out at 31.8 µM in assay [1]; 25.8 µM in assay [2]; 100 µM in assay [3]; 100 µM in assay [4]; 62 µM in assay [5]; 17.8 µM in assay [6].
In the case of `CON1c2ccccc2[C@@]2(CN=C(SC)S2)[C@H]1Nc1ccc(C)cc1` (relative stereo), the IC50 in assay [1] is 100 µM; in assay [2] it was 36.8 µM; in assay [3], 100 µM; in assay [4], 100 µM; in assay [5], 100 µM; in assay [6], 33.3 µM.
In the case of `CON1c2ccccc2[C@@]2(CN=C(SC)S2)[C@@H]1Nc1ccc(C(F)(F)F)cc1` (relative stereo), the IC50 worked out at 74.3 µM in assay [1]; 81.9 µM in assay [2]; 100 µM in assay [3]; 1 µM in assay [4]; 88 µM in assay [5]; 41.8 µM in assay [6]. Further, the outcome in assay [7] was Active.
On to `CO[C@H]1N(OC)c2ccccc2[C@@]12CN=C(SC)S2` (relative stereo), for which the IC50 in assay [1] was found to be 100 µM; in assay [2], 48.9 µM; in assay [3], 100 µM; in assay [4] it was 100 µM; in assay [5], 100 µM; in assay [6] it was 30.2 µM.
Regarding `CON1c2ccccc2[C@@]2(CN=C(SC)S2)[C@H]1Nc1ccc([N+](=O)[O-])cc1` (relative stereo), the IC50 in assay [1] worked out at 54.5 µM; in assay [2] it was 100 µM; in assay [3], 88 µM; in assay [4] it was 30.2 µM; in assay [5], 100 µM; in assay [6], 100 µM.
As for `CON1c2ccccc2[C@@]2(CN=C(SC)S2)[C@H]1Nc1ccc(Cl)c(Cl)c1` (relative stereo), the IC50 in assay [1] came to 22.6 µM; in assay [2], 21.8 µM; in assay [3], 22.6 µM; in assay [4], 21.1 µM; in assay [5], 20.7 µM; in assay [6], 21 µM. In addition, the result in assay [7] was Active.
Regarding `CON1c2ccccc2[C@@]2(CN=C(SC)S2)[C@H]1Oc1ccccc1` (relative stereo), the IC50 in assay [1], in assay [2], in assay [3], in assay [4], in assay [5] and in assay [6] was 100 µM each time.
Take `CON1c2ccccc2[C@@]2(CN=C(SC)S2)[C@H]1Nc1ccc(Cl)cc1` (relative stereo): the IC50 was 100 µM in assay [1]; 22.3 µM in assay [2]; 28.5 µM in assay [3]; 22.3 µM in assay [4]; 20.7 µM in assay [5]; 100 µM in assay [6].
With `COc1ccc(N[C@@H]2N(OC)c3ccccc3[C@@]23CN=C(SC)S3)cc1` (relative stereo), the IC50 in assay [1] was 10 µM; in assay [2] it was 81.5 µM; in assay [3], 100 µM; in assay [4], 73.9 µM; in assay [5] it was 100 µM; in assay [6], 34.8 µM.
In the case of `CO[C@@H]1N(OC)c2ccccc2[C@@]12CN=C(SC)S2` (relative stereo), the IC50 in assay [1] turned out to be 100 µM; in assay [2], 53.2 µM; in assay [3] it was 100 µM; in assay [4], 100 µM; in assay [5] it was 100 µM; in assay [6], 57.4 µM.
For the compound `CON1c2ccccc2[C@@]2(CN=C(SC)S2)[C@@H]1Nc1ccccc1Cl` (relative stereo), the IC50 was determined as 36 µM in assay [1]; 76.8 µM in assay [2]; 100 µM in assay [3]; 100 µM in assay [4]; 100 µM in assay [5]; 29.4 µM in assay [6].
Take `CON1c2ccccc2[C@@]2(CN=C(SC)S2)[C@@H]1Nc1ccc(Cl)cc1` (relative stereo): the IC50 in assay [1] is 37.4 µM; in assay [2], 44.8 µM; in assay [3], 100 µM; in assay [4], 85.9 µM; in assay [5] it was 100 µM; in assay [6] it was 30.7 µM.
Take `CON1c2ccccc2[C@@]2(CN=C(SC)S2)[C@H]1Nc1ccccc1` (relative stereo): the IC50 turned out to be 100 µM in assay [1]; 31.9 µM in assay [2]; 100 µM in assay [3]; 100 µM in assay [4]; 100 µM in assay [5]; 100 µM in assay [6].
As to `COc1cc([C@@H]2c3cc4c(cc3[C@@H](O[C@@H]3O[C@@H]5CO[C@@H](C)O[C@H]5[C@H](O)[C@H]3O)[C@H]3COC(=O)[C@H]23)OCO4)cc(OC)c1O` [ETOPOSIDE], the 50% inhibitory concentration (IC50) in assay [1] came out at 1.1 µM; in assay [2], 3.9 µM; in assay [3], 10.9 µM; in assay [4] it was 14.3 µM; in assay [5] it was 21.2 µM; in assay [6], 1.2 µM.
With `CON1c2ccccc2[C@@]2(CN=C(SC)S2)[C@@H]1Nc1ccc(Cl)c(Cl)c1` (relative stereo), the IC50 in assay [1] worked out at 100 µM; in assay [2] it was 15.4 µM; in assay [3], 100 µM; in assay [4] it was 24.7 µM; in assay [5], 35.5 µM; in assay [6], 10 µM.
Take `CON1c2ccccc2[C@@]2(CN=C(SC)S2)[C@H]1Nc1ccc(C)c(C)c1` (relative stereo): the IC50 in assay [1] was found to be 45.5 µM; in assay [2], 23.8 µM; in assay [3] it was 58 µM; in assay [4], 42.6 µM; in assay [5], 100 µM; in assay [6] it was 47.1 µM.
Regarding `COc1cccc2c1C(=O)c1c(O)c3c(c(O)c1C2=O)C[C@@](O)(C(=O)CO)C[C@@H]3O[C@H]1C[C@H](N)[C@H](O)[C@H](C)O1` [DOXORUBICIN], the IC50 is 0.09 µM in assay [1], 0.5 µM in assay [3], 0.2 µM in assay [5] and 0.078 µM in assay [6].
Consider `CON1c2ccccc2[C@@]2(CN=C(SC)S2)[C@@H]1Nc1ccc(Br)cc1` (single isomer, unassigned), for which the IC50 was determined as 54.8 µM in assay [1]; 55.7 µM in assay [2]; 100 µM in assay [3]; 100 µM in assay [4]; 100 µM in assay [5]; 29.3 µM in assay [6]. Also, the “diameter of the inhibition zone (DIZ)” value in assay [8] was 7 mm.
Regarding `CON1c2ccccc2[C@@]2(CN=C(SC)S2)[C@H]1Nc1ccc(Br)cc1` (relative stereo), the IC50 in assay [1] was determined as 28.7 µM; in assay [2], 81.5 µM; in assay [3], 34.1 µM; in assay [4], 35.1 µM; in assay [5], 100 µM; in assay [6] it was 33.4 µM.
Take `CON1c2ccccc2[C@@]2(CN=C(SC)S2)[C@@H]1Oc1ccccc1` (relative stereo): the IC50 in assay [1], in assay [2], in assay [3], in assay [4], in assay [5] and in assay [6] was 100 µM throughout.
For `CON1c2ccccc2[C@@]2(CN=C(SC)S2)[C@@H]1Nc1ccc(C)cc1` (relative stereo), the IC50 in assay [1] came out at 64.7 µM; in assay [2] it was 100 µM; in assay [3] it was 100 µM; in assay [4], 100 µM; in assay [5] it was 78.7 µM; in assay [6], 6.6 µM.
As for `COc1ccc(N[C@H]2N(OC)c3ccccc3[C@@]23CN=C(SC)S3)cc1` (relative stereo), the 50% inhibitory concentration (IC50) in assay [1] was 15.5 µM; in assay [2], 100 µM; in assay [3], 100 µM; in assay [4] it was 100 µM; in assay [5] it was 64 µM; in assay [6], 69.4 µM.
On to `CON1c2ccccc2[C@@]2(CN=C(SC)S2)[C@H]1Nc1ccc(C(F)(F)F)cc1` (relative stereo), for which the IC50 came out at 54 µM in assay [1]; 34.9 µM in assay [2]; 66.8 µM in assay [3]; 46.6 µM in assay [4]; 31.1 µM in assay [5]; 28.4 µM in assay [6]. In assay [7], the outcome was Active.
For the compound `CON1c2ccccc2[C@@]2(CN=C(SC)S2)[C@H]1Nc1ccccc1Cl` (relative stereo), the IC50 amounted to 75.8 µM in assay [1]; 100 µM in assay [2]; 100 µM in assay [3]; 82 µM in assay [4]; 100 µM in assay [5]; 43 µM in assay [6].
Regarding `CON1c2ccccc2[C@@]2(CN=C(SC)S2)[C@@H]1Nc1ccc(C)c(C)c1` (relative stereo), the IC50 in assay [1] amounted to 100 µM; in assay [2], 54.9 µM; in assay [3], 100 µM; in assay [4] it was 100 µM; in assay [5], 100 µM; in assay [6], 10 µM.
As for `CN[C@@H]1N(OC)c2ccccc2[C@@]12CN=C(SC)S2` (relative stereo), the IC50 in assay [1] was found to be 100 µM; in assay [2], 33.6 µM; in assay [3], 100 µM; in assay [4], 100 µM; in assay [5], 100 µM; in assay [6], 100 µM.
With `CON1c2ccccc2[C@@]2(CN=C(SC)S2)[C@@H]1Nc1ccc([N+](=O)[O-])cc1` (relative stereo), the IC50 in assay [1] was 100 µM; in assay [2] it was 50 µM; in assay [3], 100 µM; in assay [4], 100 µM; in assay [5] it was 100 µM; in assay [6], 10 µM.

For the origin of these results see ChEMBL document CHEMBL1136881, “2-(substituted phenyl)amino analogs of 1-methoxyspirobrassinol methyl ether: synthesis and anticancer activity” (Bioorg Med Chem, 2009).
